Screening results (PubChem)
This is a sample that favours compounds with a hit; in the whole collection about 2.6% have one here.
Yeast growth inh – chemicals that inhibit yeast BB579 growth in restrictive medium (lifespan-shortening candidates). AID 804. actives 0.51% (n = 140,000). S. cerevisiae BB579 growth, OD615, 48 h. inhibition, % at 10 µM;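 active means inhibition above a set limit, 3 SD over the mean compound inhibition, cut at about 44% in these data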
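Detection: OD615 turbidity measurement; Material: Saccharomyces cerevisiae DeaD strain BB579, replicative lifespan model yeast; Timing: 48 h exposure, 30 °C; Doses: single 10 µM dose; Medium: CSMM-D restrictive synthetic medium containing dextrose (glucose); Controls: amphotericin B at 10 µg/mL as positive control.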
RAM inhibit – blocks the yeast RAM network; actives 1.8% (n = 190,000); S. cerevisiae dse1pr::URA3 reporter, 5-FOA growth OD615, 2 d; analog-sensitive cbk1-as2 kinase mutant strain; inhibition, % at 50 µM;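 active means inhibition above a set limit, 3 SD over mean compound inhibition, cut at about 8.4% in these data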;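 further: 0% = DMSO-only wells with no growth and 100% = 10 µM 1-NA-PP1 full growth; inhibition rescues growth on 5-FOA so higher OD means more RAM inhibition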
Yeast lifespan up – extends the lifespan of yeast; S. cerevisiae growth with nicotinamide, OD615; deaD strain in restrictive glucose medium; inhibition of the nicotinamide effect, % at 10 µM; actives 0.68% (n = 130,000); AID 775;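 active means inhibition above a set limit, placed 3 SD over the median of all compounds, cut at about 26% in these data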;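 further: 0% = nicotinamide-treated wells and 100% = cells grown without nicotinamide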
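Material: Modified budding yeast, DeaD strain | Medium: Restrictive glucose medium | Probe or stimulus: 1.5 mM nicotinamide | Dosing: Single dose 10 µM compound, 0.25% DMSO | Times: 48 h at 30 °C | Technique: OD615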
Numbers without * were called inactive; nt = no result given.

SMILES	Yeast growth inh	RAM inhibit	Yeast lifespan up
O=S1(=O)CC(O)C(N2CCCCC2)C1 (stereo not drawn)	-14	1	nt
O=C(NCc1ccccc1)C1=C[C@@H](c2ccc(Br)cc2)C[C@@H](OCc2ccc(CO)cc2)O1	nt	8.8*	nt
O=C(COC(=O)c1ccc(CNS(=O)(=O)c2ccc(F)c(Cl)c2)cc1)NC1CCCCCCC1	-38	4	2
O=S(=O)(c1ccc(Cl)cc1)N1CCC(N2CCOCC2)CC1	-1	2	-13
COc1cc(/C=N/NC(=O)c2ccncc2)ccc1OC(=O)c1ccc([N+](=O)[O-])cc1	-10	4	44*
Cc1cccc(NC(=O)c2oc3ccc(S(=O)(=O)N4CCOCC4)cc3c2C)c1C	-26	6	-6
COc1ccc(/C=C/CN2CCC(CO)(Cc3ccccc3Cl)CC2)cc1	nt	3	nt
COC(=O)c1cc(NC(=O)c2c(F)c(F)c(F)c(F)c2F)cc(C(=O)OC)c1	-37	2	3
Cc1c(C(=O)N2c3ccccc3Sc3ccccc32)cccc1[N+](=O)[O-]	-22	3	-2
Cc1ccc(C)c(N=Nc2ccc(O)c3ncccc23)c1	nt	1	nt
O=C(O)Cc1ccc(C(=O)c2ccc(Cl)cc2Cl)s1	nt	-1	nt
S=C1NCCOCCOCCNC(=S)N2CCOCCOCCN1CCOCCOCC2	nt	2	nt
CN1CCN(C(=O)NCC23CC4CC(CC(C4)C2)C3)CC1	nt	1	nt
O=C(Nc1nnc(-c2ccccc2)o1)c1cc(Cl)sc1Cl	-23	1	5
O=C(Nc1ccccc1Cl)c1ccc(COc2ccc3c(c2)CCC3)cc1	-55	11*	6
CCOC(=O)c1ccc(NC(=O)CCc2nc(-c3ccccc3)no2)cc1	-36	9.5*	-7
Cc1oc(-c2ccc3c(c2)OCCO3)cc1C(=O)NCC(=O)O	nt	2	nt
C/C(=N/NC(=O)c1cc2ccccc2cc1O)C1C(=O)c2ccccc2C1=O	-39	1	1
Cc1nn(-c2ccccc2)c2c1C1(C(=O)N(C)c3ccccc31)C(C#N)=C(N)O2 (stereo not drawn)	-33	9.8*	0
CCN1/C(=C/c2ccc3cccc(C)c3[n+]2CC)Sc2ccccc21	96*	1	-13
CC(O)CNCCCOc1ccccc1OCc1ccccc1 (stereo not drawn)	nt	3	nt
CC(C)(C)c1[nH]nc2c1C(c1cccnc1)C(C#N)=C(N)O2 (stereo not drawn)	1	0	-18
CCn1c(SCC(N)=O)nc2sc3c(c2c1=O)CCCC3	-58	3	-6
O=C(CSCc1ccc(Cl)cc1)Nc1ccc(S(=O)(=O)N2CCCCCC2)cc1	20	0	-2
Cc1ccc2cccnc2c1N	nt	2	nt
SMILES	Yeast growth inh	RAM inhibit	Yeast lifespan up
CCC1C(=O)N(C)CCc2ccccc21 (stereo not drawn)	-34	1	10
CSc1ncc(C(=O)O)n1-c1ccc(F)cc1	14	2	-3
Cc1cc(Nc2ccc(Cl)cc2)nc(NCc2ccccc2)n1	-28	8.4*	-10
Cc1cc(C)cc(NC(=O)CN2CCC(NC(=O)Cc3ccccc3)CC2)c1	-5	0	27*
CCOC(=O)C1=C(C)OC(N)=C(C#N)C1c1ccc(C)s1 (stereo not drawn)	nt	2	nt
Cc1cc(=O)[nH]c(SCC(=O)NCCC2=CCCCC2)n1	nt	2	nt
COc1ccccc1N1CCN(C(=O)c2ccc3c(Cl)c4c(nc3c2)CCCC4)CC1	13	0	28*
O=c1c2ccccc2c(C=NCCCN2CCOCC2)c(O)n1Cc1ccccc1	-20	1	-11
O=C(c1ccco1)N1CCN(c2cc(N3CCOCC3)c(F)cc2[N+](=O)[O-])CC1	nt	1	nt
O=C(NC1CCCCC1)C(=S)N1CCOCC1	nt	-1	nt
CCc1cccc(CC)c1NC(=O)C1SC(=Nc2ccccc2C)C(c2nc3ccccc3s2)=C1N (stereo not drawn)	-75	8.8*	-1
COC(=O)c1ccccc1NC(=S)NC(=O)COc1ccc(C(C)C)cc1	-25	9.2*	3
O=C1c2ccccc2C(Nc2ccc3c(c2)OCCO3)N1c1ccc(Cl)cn1 (stereo not drawn)	-36	1	3
CCC1C/C(=C\c2cccnc2)C(=O)/C(=C/c2cccnc2)C1 (stereo not drawn)	-13	-1	84*
COc1ccc(CC(=O)Nc2ccc(-c3cn4ccc(C)cc4n3)cc2)cc1	0	1	-8
Oc1c(C(Nc2ccccn2)c2cccnc2)cc(Cl)c2cccnc12 (stereo not drawn)	-8	1	28*
Cc1ccc(S(=O)(=O)N(Cc2ccccc2)c2ccccc2C(=O)NCc2ccco2)cc1	-54	9.0*	19
COc1ccc(CN2CCN(C(=O)C3CCC(CNS(=O)(=O)c4ccccc4)CC3)CC2)c(OC)c1OC (stereo not drawn)	nt	1	nt
Cc1ccc(NC(=O)c2ccc(Nc3c([N+](=O)[O-])cc([N+](=O)[O-])cc3[N+](=O)[O-])cc2)cc1	-31	6	-1
Cc1ccc(S(=O)(=O)N(Cc2ccccc2)c2ccccc2C(=O)Nc2ccccc2C(=O)NCc2ccco2)cc1	-49	6	6
Brc1cc2c(cc1Cn1c(-c3cncs3)nc3ccccc31)OCO2	-45	10*	23
N#CCCN(C(=O)COC(=O)c1ccc(CNS(=O)(=O)c2ccc(F)c(Cl)c2)cc1)c1ccc(F)cc1	-23	11*	-5
CCN=C1S/C(=C\c2ccc(N3CCOCC3)cc2C)C(=O)N1CC	-23	10*	5
COc1ccc(NC(=O)/C(=C\c2ccc3c(c2)OCO3)NC(C)=O)cc1	12	-1	-6
CC(=O)N1c2ccccc2C2(O)N=C(C)SC12 (stereo not drawn)	62*	0	4
SMILES	Yeast growth inh	RAM inhibit	Yeast lifespan up
CC1(C)CC(=O)C/C(=N\NC(=O)CCc2ccc(S(=O)(=O)N3CCOCC3)cc2)C1	nt	0	nt
Cc1ncc([N+](=O)[O-])n1CC(=O)N/N=C/c1ccc(F)cc1	nt	1	nt
C/C(=N\NC(=O)c1ccccc1[N+](=O)[O-])c1c(O)cc(C)oc1=O	-9	-1	33*
Cn1c(SCC(=O)NCc2cccs2)nnc1-c1ccc(O)cc1	nt	0	nt
NC(=O)COc1ccc(-n2cnnn2)cc1	nt	0	nt
CCOC(=O)c1sc2nc(CC(=O)OC)nc(NCC(=O)OC)c2c1C	-38	1	-18
Cc1ccc(S(=O)(=O)CCc2nnc(N)s2)cc1	-1	1	-18
CN(C)S(=O)(=O)c1ccc(C(=O)NCC(=O)N/N=C/c2ccccc2Cl)cc1	nt	5	nt
O=C1CCC(C(=O)N(Cc2cccs2)C2(C(=O)NC3CCCCC3)CCCCC2)N1 (stereo not drawn)	nt	3	nt
COc1cccc(/C=N/N2C(=O)CSC2=S)c1O	72*	1	-4
Cc1ccc(CN2CCN(/N=C/c3cccs3)CC2)cc1	-56	1	2
CCN(CC)S(=O)(=O)c1cccc(NC(=O)C(=O)c2c(-c3ccccc3)cc3ccccn23)c1	-85	9.9*	9
COc1ccc(OC)c(C2C(C(C)=O)=C(O)C(=O)N2Cc2cccnc2)c1 (stereo not drawn)	-27	2	82*
O=C(Oc1ccc(Cl)c2cccnc12)c1ccco1	96*	0	-18
